Several values for one entry are separate records, joined by “and”; a condition that tells them apart may be missing. Equal entries are not always repeated. Some results are limits rather than exact numbers.

Data set [1] deals with GII.4 Sydney [P31] HuNoV. Put plainly: HuNoV replication. In kind it is cell-based, human norovirus. The settings on record: for SI: CC50 over EC50, J2 HIE line. In outline: (§1)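 Differentiated monolayers (24 h INTp, then 5 days INTd) received 100 TCID50 (TCID50 per genotype and HIE line by Reed-Muench) with compound in CMGF- plus 500 μM GCDCA for 1–2 h at 37°C. Cells were washed 3 times, then kept in compound-containing INTd with GCDCA for 24 h. Five ascending concentrations; vehicle 1% DMSO or 2% H2O final. Genome equivalents by RT-qPCR against a standard curve. Triplicate wells, duplicate qPCR. Dunnett versus vehicle; EC50/EC90 by nonlinear regression (top fixed at 100); SI = CC50/EC50.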

Data set [2] concerns J2 HIE line. Put plainly: HIE viability, CellTiter-Glo 2.0 Cell Viability Assay. In kind it is cell-based, human. The settings on record: J2 HIEs, 24 h. A general note: ATP-based viability assays read luminescence as a measure of living cells.
Data set [3] deals with HuNoV. The settings on record: HIE monolayers; cited from earlier work.
Data set [4] has as its system GII.3[P21] HuNoV. Put plainly: HuNoV replication. The data set is classed as cell-based, human norovirus. In outline: as §1
Data set [5] concerns GII.17[P13] HuNoV. The experiment in a line: HuNoV replication. In kind it is cell-based, human norovirus. In outline: as §1
The subject of data set [6] is GI.1[P1] HuNoV. The experiment in a line: HuNoV replication. The settings on record: for EC90: 100 TCID50. In kind it is cell-based, human norovirus. In short, it runs like this:
as §1

For data set [7], the system named is GII.4 Sydney [P16] HuNoV. Put plainly: HuNoV replication. Conditions: for SI: CC50 over EC50; for EC50 / EC90: 100 TCID50, 24 h. In kind it is cell-based, human norovirus. In outline:
as §1

The test system of data set [8] is J4FUT2 HIE line. The experiment in a line: HIE viability, CellTiter-Glo 2.0 Cell Viability Assay. In kind it is cell-based, human. Conditions: J4FUT2 HIEs, 24 h.
The nature of data set [9]: HIE viability, CellTiter-Glo 2.0 Cell Viability Assay. The settings on record: human, D2004 HIE line monolayers. The data set is classed as cell-based. In short, it runs like this:
(§2)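 CellTiter-Glo 2.0 read as directed by the manufacturer on 5-day-differentiated monolayers. Triplicate wells were given vehicle or compound in virus-free incubation medium for 24 h. CC50 from nonlinear regression of percent viability, with the bottom fixed at 0.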

Assay in data set [10]: as above
The settings on record: human, J2004 HIE line monolayers. The data set is classed as cell-based. In outline:
as §2

Assay in data set [11]: as above
The data set is classed as cell-based. Conditions: human, IL2004 HIE line monolayers. In short, it runs like this:
as §2

The test system of data set [12] is J2 HIEs. The experiment in a line: Preliminary dose-range cytotoxicity assessment. The data set is classed as cell-based, human. Conditions: for monolayer integrity and propidium iodide staining: 24 h.
Data set [13] concerns 5 HuNoV strains. The experiment in a line: Antiviral pipeline, summary over all HuNoV strains and HIE lines tested. The data set is classed as cell-based. Conditions: Norovirus, in Homo sapiens. In outline: as §1
Data set [14] relates to HuNoV. Conditions: 31 randomized patients, compared to placebo; ref NCT03395405; cited from earlier work.
The test system of data set [15] is HuNoV. The settings on record: HuNoV-infected, otherwise healthy patients, versus placebo; cited from earlier work.
For data set [16], the system named is GI.1-based HuNoV replicon. Conditions: Huh7 liver cells; cited from earlier work.
For data set [17], the system named is GII.4 Sydney [P31] virus. The settings on record: adult jejunal HIE line plated as monolayers; cited from earlier work.
Data set [18] deals with adult jejunal HIE line (J2) monolayers. The settings on record: cited from earlier work.
Data set [19] deals with 3 different GII.4 HuNoV isolates. Conditions: fetal ileum-derived 3D HIEs; non-cytotoxic concentration; cited from earlier work.
For data set [20], the system named is HuNoV. Conditions: chronically infected HuNoV patients; cited from earlier work.
The conditions of data set [21]: standard adult NTZ dose, one 500 mg tablet by mouth twice daily; cited from earlier work.
Where [22] appears, read: Norovirus, in Homo sapiens, 24 h.
Where [23] appears, read: Norovirus, in Homo sapiens, 24 h, read-out: inhibition of replication.
Where [24] appears, read: CC50 over EC50, J4FUT2 HIE line.
Where [25] appears, read: J4FUT2 HIEs, at 40 and 80 μM, 24 h.
The mark [26] stands for this setting: Norovirus, in Homo sapiens, D2004 (duodenal) HIE line.
The mark [27] stands for this setting: Norovirus, in Homo sapiens, IL2004 (ileal) HIE line.
Setting [28] is: Norovirus, in Homo sapiens, J2 HIE line.
[29] abbreviates: Norovirus, in Homo sapiens, J2004 (jejunal) HIE line.

A word on the EC50: it is the midpoint of the concentration-response curve. A low value points to higher potency in that assay. By EC90 is commonly meant the point of the concentration-response curve where the effect stands at 90%. The low end stands for greater potency, the high end for weaker potency. As a reminder, the inhibition is how much of the control response was suppressed. `C[C@@]1(O)[C@H](O)[C@@H](CO)O[C@H]1n1ccc(N)nc1=O` [2’CMC, 2’-C-methylcytidine]: the SI in [1] was more than 31.6. Further, the reduction of replication in data set [1] (J2 HIEs, between 3 – 316 μM, 24 h) is 0.12 – 2.65 log10. Further, in data set [1] (setting [22]), the EC50 was found to be 10 µM and the 90% effect level (EC90) was put at 54 µM. The inhibition at 316 µM in [1] (setting [23]) lay in the range of 23.5 to 100%. Also, in data set [2] (any concentration tested (up to 316 μM)), the “cytotoxicity (luciferase-based viability assay)” value is listed as “not cytotoxic”. Also, the HuNoV replication entry in [3] is recorded as “inhibit HuNoV replication”.

In general, CC50 refers to the concentration giving 50% cytotoxicity. Low readings indicate harm at low concentration, high ones better tolerance by the cells. Consider `CC(=O)Oc1ccccc1C(=O)Nc1ncc([N+](=O)[O-])s1` [NTZ, nitazoxanide], for which the SI is reported as 1.9 in [1]; 4.5 in data set [4] (setting [24]); 1.9 in data set [5] (setting [24]); 2.7 in [6] (setting [24]); 1.2 in data set [7] (D2004 HIE line); 1.4 in data set [7] (IL2004 HIE line). For the same compound, the SI in data set [7] (J2 HIE line) was determined as 4.0; in [7] (J2004 HIE line) it was 1.2. The reduction in replication in [1] (J2 HIEs, 40 μM, 24 h) was 0.67 log10; in [1] (J2 HIEs, 80 μM, 24 h) it was 2.31 log10; in data set [5] (J4FUT2 HIEs, 80 μM, 24 h), 1.5 log10. Further, the EC50 was 37.1 µM in data set [1] (setting [22]); 14.4 µM in data set [4] (setting [22]); 33.4 µM in [5] (setting [22]); 27.4 µM in data set [6] (setting [22]); 12.9 µM in data set [7] (J2 HIE line); 42.8 µM in data set [7] (setting [26]). For the same compound, the EC50 in data set [7] (setting [27]) was 40 µM; in [7] (setting [28]) it was 12 µM; in data set [7] (setting [29]), 53.9 µM; in data set [13], not below 10 µM. Further, the EC90 in data set [1] (setting [22]) was 43 µM; in data set [4] (setting [22]), more than 80 µM; in data set [5] (setting [22]) it was more than 80 µM; in [6] (J4FUT2 HIE line, 24 h), 76 µM; in data set [6] (Norovirus, in Homo sapiens, 24 h, J4FUT2 HIE line), 76.3 µM; in data set [7] (setting [26]), more than 80 µM. Also, the figures for the EC90 in data set [7] (setting [27]), in data set [7] (setting [28]) and in [7] (setting [29]) were 46 µM, more than 80 µM and more than 80 µM, respectively. In addition, in data set [1] (setting [23]), the inhibition at 40 µM stood at 76.7%. For the same compound, the inhibition at 80 µM in [1] (setting [23]) worked out at 99.5%. Besides, the average percent inhibition in [4] (setting [25]) is recorded as 79.6 – 98.8%. Besides, the inhibition at 20 µM in data set [4] (Norovirus, in Homo sapiens, 24 h, read-out: average percent inhibition) lay within 39.7 to 55.2%. The inhibition in replication in data set [6] (setting [25]) is recorded as 72.3 – 98.2%. The “reduction of genome equivalents” value in [6] (setting [25]) is listed as 0.6 – 1.8 log10. Moreover, the “inhibition of replication (significance)” value is recorded as “significantly inhibitory” in data set [7] (40 μM, duodenal D2004 HIEs) and “significantly inhibitory” in data set [7] (80 μM, across J2, D2004, J2004, IL2004 HIE lines). Moreover, in data set [7] (span over duodenal, jejunal, and ileal lines derived from the same donor), the SIs was 1.2 – 1.4. Moreover, the viability entry in [2] (80 μM) is “reduction in viability”. The cell viability result in [8] (80 μM, in tandem with GII.17 assay) is “significantly reduced cell viability”. In addition, in [8] (40 and 80 μM, in tandem with GII.3 assay), the cytotoxicity result was “cytotoxic”. Further, the average viability entry in data set [8] (in tandem with GI.1 assay) was “steady up to 40 μM but significantly reduced at 80 μM”. Besides, the CC50 at 24 h in data set [9] was 50.9 µM; in data set [10] it was 63.1 µM; in data set [11], 57 µM. In addition, the “monolayer integrity and propidium iodide staining” value was “monolayers were intact and had few dead or damaged cells” in data set [12] (32 μM); “disassociation of the monolayer” in data set [12] (100 μM and above). The “cytotoxicity, CellTiter-Glo 2.0” value in data set [12] (highest concentrations (≥100 μM) of range 3 to 316 μM) is “high cytotoxicity and detachment of the monolayer”. For the same compound, in [14], the “clinical resolution of symptoms” value is reported as “did not improve clinical resolution of symptoms”. In addition, in data set [14], the fecal viral load result was “no effect”. Further, the symptom resolution result in data set [15] is “symptom resolution significantly faster”. The “replication of the replicon” value in [16] was “inhibited replication”. Further, the “inhibitory activity on replication” value in [17] is “no inhibitory activity”. Also, the “highest dose tested that kept the cell monolayers intact” value in data set [18] (J2 HIE monolayers) was 10 µM. Also, the HIE monolayer integrity entry in data set [18] (concentrations below 10 µM) is given as “intact”. The “replication of HuNoV isolates” value in data set [19] is “reduced replication”. Further, in data set [20], the “clinical outcome versus other or no treatments” value is “no differences were reported”.

Regarding `O=C(Nc1ncc([N+](=O)[O-])s1)c1ccccc1O` [tizoxanide], the “maximal concentrations of tizoxanide” value in [21] is “approximately 10 µg/mL and ~ 38 µM”. The “replication of the replicon” value in [16] is listed as “inhibited replication”. In addition, the “replication of HuNoV isolates” value in [19] is “reduced replication”.
